Reference: ChEMBL document CHEMBL1136923, “Highly potent, orally available anti-inflammatory broad-spectrum chemokine inhibitors” (J Med Chem, 2009)

Legend:
[1] = target: C-C chemokine receptor type 2 (Homo sapiens) (UniProt P41597); assay: Antagonist activity at CCR2 in human THP1 cells assessed as inhibition of CCL2-induced chemotaxis after 2 hrs by microtiter format trans-well migration assay; format: functional, cell-based; conditions: THP-1
How it was run: (§1)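 Microtiter trans-well migration assay in Gey's balanced salt solution with 1 mg/mL endotoxin-free BSA, no fetal calf serum. Migration ran 2 h at 37 °C. Compounds dissolved in DMSO and added to both top and bottom compartments, final DMSO 1%.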

[2] = target: C-C chemokine receptor type 2 (Homo sapiens) (UniProt P41597); assay: Antagonist activity at CCR2 in human THP1 cells assessed as inhibition of CCL2-induced chemotaxis at 1000 nM after 2 hrs by microtiter format trans-well migration assay; format: functional, cell-based; conditions: THP-1; how it was run: as §1
[3] = target: C-C chemokine receptor type 2 (Homo sapiens) (UniProt P41597); assay: Antagonist activity at CCR2 in human THP1 cells assessed as inhibition of CCL2-induced chemotaxis at 100 nM after 2 hrs by microtiter format trans-well migration assay; format: functional, cell-based; conditions: THP-1; how it was run: as §1
[4] = target: C-C chemokine receptor type 2 (Homo sapiens) (UniProt P41597); assay: Antagonist activity at CCR2 in human THP1 cells assessed as inhibition of CCL2-induced chemotaxis at 10 nM after 2 hrs by microtiter format trans-well migration assay; format: functional, cell-based; conditions: THP-1; how it was run: as §1
[5] = target: C-C chemokine receptor type 2 (Homo sapiens) (UniProt P41597); assay: Antagonist activity at CCR2 in human THP1 cells assessed as inhibition of CCL2-induced chemotaxis at 1 nM after 2 hrs by microtiter format trans-well migration assay; format: functional, cell-based; conditions: THP-1; how it was run: as §1
[6] = target: C-C chemokine receptor type 2 (Homo sapiens) (UniProt P41597); assay: Antagonist activity at CCR2 in human THP1 cells assessed as inhibition of CCL2-induced chemotaxis at 0.1 nM after 2 hrs by microtiter format trans-well migration assay; format: functional, cell-based; conditions: THP-1; how it was run: as §1
Mus musculus [7] = assay: Antiinflammatory activity in sc dosed mouse assessed as inhibition of LPS-induced TNFalpha upregulation measured 2 hrs after LPS challenge; format: functional
Mus musculus [8] = assay: Antiinflammatory activity in sc dosed mouse assessed as inhibition of LPS-induced TNFalpha upregulation measured 2 hrs after LPS challenge relative to control; format: functional
How it was run: (§2)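 Murine sublethal LPS endotoxemia screen. LPS is injected intraperitoneally and serum TNF-α is measured 2 h later as the end point. Compound is given subcutaneously or orally in a vehicle of 0.6% DMSO plus 1% carboxymethylcellulose (final concentrations) in sterile water. Values are % relative to control.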

Mus musculus [9] = assay: Antiinflammatory activity in po dosed mouse assessed as inhibition of LPS-induced TNFalpha upregulation measured 2 hrs after LPS challenge; format: functional
Mus musculus [10] = assay: Antiinflammatory activity in po dosed mouse assessed as inhibition of LPS-induced TNFalpha upregulation measured 2 hrs after LPS challenge relative to control; format: functional; how it was run: as §2
Mus musculus [11] = assay: Antiinflammatory activity in mouse assessed as inhibition of LPS-induced TNFalpha upregulation at 0.0016 ug, sc measured 2 hrs after LPS challenge; format: functional
How it was run: (§3)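 Murine sublethal endotoxemia: LPS given intraperitoneally, with serum TNF-α measured 2 h after the LPS injection as the end point. Compound was given subcutaneously or orally. Vehicle was 0.6% DMSO and 1% carboxymethylcellulose (final concentrations) in sterile water. Effect is reported as % relative to control.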

Mus musculus [12] = assay: Antiinflammatory activity in mouse assessed as inhibition of LPS-induced TNFalpha upregulation at 0.0066 ug, sc measured 2 hrs after LPS challenge; format: functional; how it was run: as §3
Mus musculus [13] = assay: Antiinflammatory activity in mouse assessed as inhibition of LPS-induced TNFalpha upregulation at 0.016 ug, sc measured 2 hrs after LPS challenge; format: functional; how it was run: as §3
Mus musculus [14] = assay: Antiinflammatory activity in mouse assessed as inhibition of LPS-induced TNFalpha upregulation at 0.00016 mg, sc measured 2 hrs after LPS challenge; format: functional
How it was run: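 Murine sublethal endotoxemia: LPS given intraperitoneally, serum TNF-α measured 2 h after LPS injection. Compound vehicle 0.6% DMSO plus 1% carboxymethylcellulose (final concentrations) in sterile water.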

Mus musculus [15] = assay: Antiinflammatory activity in mouse assessed as inhibition of LPS-induced TNFalpha upregulation at 0.0016 mg, sc measured 2 hrs after LPS challenge; format: functional; how it was run: as §3
Mus musculus [16] = assay: Antiinflammatory activity in mouse assessed as inhibition of LPS-induced TNFalpha upregulation at 0.016 mg, sc measured 2 hrs after LPS challenge; format: functional; how it was run: as §3
Mus musculus [17] = assay: Antiinflammatory activity in mouse assessed as inhibition of LPS-induced TNFalpha upregulation at 540 pg, po measured 2 hrs after LPS challenge; format: functional; how it was run: as §2
Mus musculus [18] = assay: Antiinflammatory activity in mouse assessed as inhibition of LPS-induced TNFalpha upregulation at 0.0027 ug, po measured 2 hrs after LPS challenge; format: functional; how it was run: as §3
Mus musculus [19] = assay: Antiinflammatory activity in mouse assessed as inhibition of LPS-induced TNFalpha upregulation at 0.0186 ug, po measured 2 hrs after LPS challenge; format: functional; how it was run: as §3
Mus musculus [20] = assay: Antiinflammatory activity in mouse assessed as inhibition of LPS-induced TNFalpha upregulation at 0.068 ug, po measured 2 hrs after LPS challenge; format: functional; how it was run: as §3
Mus musculus [21] = assay: Antiinflammatory activity in mouse assessed as inhibition of LPS-induced TNFalpha upregulation at 0.75 ug, po measured 2 hrs after LPS challenge; format: functional; how it was run: as §3
Mus musculus [22] = assay: Antiinflammatory activity in mouse assessed as inhibition of LPS-induced TNFalpha upregulation at 0.0186 mg, po measured 2 hrs after LPS challenge; format: functional; how it was run: as §3
[23] = Half life in Sprague-Dawley rat at 1 mg/kg, iv administered as single dose; format: ADME, organism-based; design: dose 1 mg/kg, route intravenous; conditions: in vivo
How it was run: (§4)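 Male Sprague-Dawley rats, three per compound, receive a single intravenous dose in 5% DMSO in 0.9% saline. Food and water are given ad libitum. Plasma is taken at 5, 15, 30, 60, 120, 180, 240 and 480 min. Drug is measured by LC/MS/MS after extraction with 0.1% formic acid in acetonitrile. The curve is back-extrapolated to time zero assuming an initial volume of 0.26 L/kg.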

[24] = Clearance in Sprague-Dawley rat at 1 mg/kg, iv administered as single dose; format: ADME, organism-based; design: dose 1 mg/kg, route intravenous; conditions: in vivo; how it was run: as §4
[25] = Volume of distribution at steady state in Sprague-Dawley rat at 1 mg/kg, iv administered as single dose; format: ADME, organism-based; design: dose 1 mg/kg, route intravenous; conditions: in vivo, read-out: Vdss; how it was run: as §4
[26] = AUC (0 to t) in Sprague-Dawley rat at 1 mg/kg, iv administered as single dose; format: ADME, organism-based, Plasma; design: dose 1 mg/kg, route intravenous; conditions: Sprague-Dawley, plasma
How it was run: (§5)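 Male Sprague-Dawley rats, three per compound per route, single dose. IV vehicle 5% DMSO in 0.9% saline; oral gavage vehicle 1% carboxymethylcellulose in 0.9% saline; fed ad libitum. Plasma taken 5–480 min post-dose, extracted with 0.1% formic acid in acetonitrile, quantified by LC/MS/MS (positive mode). AUC(0–t) by linear/log trapezoidal rule; IV curve back-extrapolated assuming initial volume 0.26 L/kg.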

[27] = Fractional bioavailability in Sprague-Dawley rat at 3 mg/kg, po administered as single dose; format: ADME, organism-based; conditions: in vivo
How it was run: (§6)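 Male Sprague-Dawley rats, three per compound, receive a single oral dose by gavage in 1% carboxymethylcellulose in 0.9% saline, with food and water ad libitum. Plasma is sampled from 5 to 480 min and drug is quantified by positive-mode LC/MS/MS after acetonitrile/formic acid extraction. The lower limit of quantitation is about 2 ng/mL. Exposure is AUC(0→t) by the linear/log trapezoidal rule, and F is oral fractional bioavailability.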

[28] = Cmax in Sprague-Dawley rat at 3 mg/kg, po administered as single dose; format: ADME, organism-based; design: dose 3 mg/kg, route oral; conditions: in vivo; how it was run: as §6
[29] = AUC (0 to t) in Sprague-Dawley rat at 3 mg/kg, po administered as single dose; format: ADME, organism-based; design: dose 3 mg/kg, route oral; conditions: plasma; how it was run: as §5
Rattus norvegicus = assay: Plasma concentration in Sprague-Dawley rat at 3 mg/kg, po administered as single dose; format: ADME, organism-based; design: dose 3 mg/kg, route oral; conditions: in vivo; how it was run: as §6

Sequence of C-C chemokine receptor type 2 (Homo sapiens) (P41597 whole entry, looked up): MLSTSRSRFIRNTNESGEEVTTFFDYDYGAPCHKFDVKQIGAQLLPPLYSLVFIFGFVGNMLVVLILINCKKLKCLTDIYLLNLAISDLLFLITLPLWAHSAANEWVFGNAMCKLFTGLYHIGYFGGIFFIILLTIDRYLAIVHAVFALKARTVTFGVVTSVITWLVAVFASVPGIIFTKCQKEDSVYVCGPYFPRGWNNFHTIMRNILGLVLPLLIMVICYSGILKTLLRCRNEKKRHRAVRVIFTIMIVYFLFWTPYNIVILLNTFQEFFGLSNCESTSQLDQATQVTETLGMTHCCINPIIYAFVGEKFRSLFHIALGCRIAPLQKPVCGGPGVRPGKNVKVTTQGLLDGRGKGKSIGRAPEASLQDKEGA

CC1(C(=O)N[C@H]2CCCCNC2=O)CCCCC1
ED50 [1]: 0.09 nM
inhibition [2]: 100%
inhibition [3]: 99%
inhibition [4]: 100%
inhibition [5]: 98%
inhibition [6]: 38%
ED50 (Mus musculus [7]): 0.33 µg/kg
inhibition (INH) (Mus musculus [8]): 90%
ED50 (Mus musculus [9]): 0.33 µg/kg
inhibition (INH) (Mus musculus [10]): 90%
inhibition (INH) (Mus musculus [11]): 11%
inhibition (INH) (Mus musculus [12]): 52%
inhibition (INH) (Mus musculus [13]): 71%
inhibition (INH) (Mus musculus [14]): 74%
inhibition (INH) (Mus musculus [15]): 73%
inhibition (INH) (Mus musculus [16]): 88%
inhibition (INH) (Mus musculus [17]): -1%
inhibition (INH) (Mus musculus [18]): 14%
inhibition (INH) (Mus musculus [19]): 64%
inhibition (INH) (Mus musculus [20]): 64%
inhibition (INH) (Mus musculus [21]): 70%
inhibition (INH) (Mus musculus [22]): 90%
half-life [23]: 11 min
clearance [24]: 55 mL/min/kg
Vd [25]: 0.6 L/kg
AUC(0-t) [26]: 48.3 ng·h/mL
bioavailability [27]: 5%
Cmax [28]: 3 ng/mL
AUC(0-t) [29]: 7.17 ng·h/mL
Cp (Rattus norvegicus): < 2 ng/mL

CCCCCCCCC/C=C(\C)C(=O)N[C@H]1CCCCNC1=O
ED50 [1]: 10 nM

O=C(CC12CC3CC(CC(C3)C1)C2)N[C@H]1CCCCNC1=O
ED50 [1]: 0.8 nM

CCCCCCCCCC(C)(C)CC(=O)N[C@H]1CCCCNC1=O
ED50 [1]: 4 nM

CC(CCl)(CCl)C(=O)N[C@H]1CCCCNC1=O
ED50 [1]: 9 nM
